Source: ChEMBL document CHEMBL5653631, “A Potent and Selective ULK1 Inhibitor Suppresses Autophagy and Sensitizes Cancer Cells to Nutrient Stress” (iScience, 2018)

How the values were obtained:
[1] = molecular target: Serine/threonine-protein kinase 32A (Homo sapiens) (UniProt Q8WU08); assay: Inhibition of human recombinant YANK1 at 500 nM in presence of ATP by radiometric assay relative to control
[2] = molecular target: Serine/threonine-protein kinase ATR (Homo sapiens) (UniProt Q13535); assay: Inhibition of human recombinant ATR at 500 nM related to control ULK1
In short: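 Panel of 327 recombinant human kinases, each assayed in vitro by radiometric activity assay in duplicate at a single inhibitor concentration per compound, chosen with reference to its ULK1 inhibition. Activity remaining was expressed as percent of vehicle control, and percent inhibition was calculated as 100 minus percent activity remaining.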

[3] = molecular target: Protein kinase C delta type (Homo sapiens) (UniProt Q05655); assay: Inhibition of human recombinant PKCd at 15 nM in presence of ATP by radiometric assay relative to control
[4] = molecular target: T1, Serine/threonine-protein kinase Chk1 (Homo sapiens) (UniProt O14757); assay: Inhibition of human recombinant CHK1 at 15 nM related to control ULK1
T1 sequence (whole entry): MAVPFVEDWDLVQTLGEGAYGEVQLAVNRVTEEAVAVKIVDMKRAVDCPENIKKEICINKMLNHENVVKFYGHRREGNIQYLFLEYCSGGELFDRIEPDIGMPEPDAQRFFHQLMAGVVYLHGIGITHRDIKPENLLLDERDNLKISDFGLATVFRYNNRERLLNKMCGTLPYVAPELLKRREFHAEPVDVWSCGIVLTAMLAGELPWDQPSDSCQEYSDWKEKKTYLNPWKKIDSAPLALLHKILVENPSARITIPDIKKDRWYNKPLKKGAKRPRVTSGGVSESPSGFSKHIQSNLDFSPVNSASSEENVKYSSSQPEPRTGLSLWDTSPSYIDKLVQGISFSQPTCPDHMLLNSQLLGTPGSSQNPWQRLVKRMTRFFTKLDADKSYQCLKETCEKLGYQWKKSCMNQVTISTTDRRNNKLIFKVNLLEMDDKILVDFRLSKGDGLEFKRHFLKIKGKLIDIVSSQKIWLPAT

[5] = molecular target: T2, Serine/threonine-protein kinase DCLK2 (Homo sapiens) (UniProt Q8N568); assay: Inhibition of human recombinant DCAMKL2 at 15 nM related to control ULK1
T2 sequence (whole entry): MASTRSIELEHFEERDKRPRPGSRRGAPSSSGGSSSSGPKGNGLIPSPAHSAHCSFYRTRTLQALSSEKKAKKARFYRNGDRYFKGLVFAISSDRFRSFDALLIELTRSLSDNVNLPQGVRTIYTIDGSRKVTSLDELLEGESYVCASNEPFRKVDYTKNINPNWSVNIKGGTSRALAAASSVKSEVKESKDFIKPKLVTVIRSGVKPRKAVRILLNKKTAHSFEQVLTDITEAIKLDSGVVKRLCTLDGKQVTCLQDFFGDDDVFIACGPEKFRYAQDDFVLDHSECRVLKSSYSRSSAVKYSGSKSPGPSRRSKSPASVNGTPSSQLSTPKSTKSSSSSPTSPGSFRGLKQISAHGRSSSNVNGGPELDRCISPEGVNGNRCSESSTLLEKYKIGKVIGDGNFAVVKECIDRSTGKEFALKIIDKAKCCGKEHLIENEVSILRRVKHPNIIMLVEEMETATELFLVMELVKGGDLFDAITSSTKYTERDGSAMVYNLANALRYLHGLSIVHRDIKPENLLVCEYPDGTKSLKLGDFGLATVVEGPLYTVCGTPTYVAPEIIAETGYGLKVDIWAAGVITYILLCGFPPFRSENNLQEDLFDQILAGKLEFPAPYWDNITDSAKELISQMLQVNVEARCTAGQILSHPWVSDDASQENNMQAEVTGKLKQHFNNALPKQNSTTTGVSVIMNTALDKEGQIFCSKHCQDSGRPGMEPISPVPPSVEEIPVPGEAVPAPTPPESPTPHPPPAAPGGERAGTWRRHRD

[6] = molecular target: T3, Serine/threonine-protein kinase BRSK2 (Homo sapiens) (UniProt Q8IWQ3); assay: Inhibition of human recombinant BRSK2 at 40 nM related to control ULK1
T3 sequence (whole entry): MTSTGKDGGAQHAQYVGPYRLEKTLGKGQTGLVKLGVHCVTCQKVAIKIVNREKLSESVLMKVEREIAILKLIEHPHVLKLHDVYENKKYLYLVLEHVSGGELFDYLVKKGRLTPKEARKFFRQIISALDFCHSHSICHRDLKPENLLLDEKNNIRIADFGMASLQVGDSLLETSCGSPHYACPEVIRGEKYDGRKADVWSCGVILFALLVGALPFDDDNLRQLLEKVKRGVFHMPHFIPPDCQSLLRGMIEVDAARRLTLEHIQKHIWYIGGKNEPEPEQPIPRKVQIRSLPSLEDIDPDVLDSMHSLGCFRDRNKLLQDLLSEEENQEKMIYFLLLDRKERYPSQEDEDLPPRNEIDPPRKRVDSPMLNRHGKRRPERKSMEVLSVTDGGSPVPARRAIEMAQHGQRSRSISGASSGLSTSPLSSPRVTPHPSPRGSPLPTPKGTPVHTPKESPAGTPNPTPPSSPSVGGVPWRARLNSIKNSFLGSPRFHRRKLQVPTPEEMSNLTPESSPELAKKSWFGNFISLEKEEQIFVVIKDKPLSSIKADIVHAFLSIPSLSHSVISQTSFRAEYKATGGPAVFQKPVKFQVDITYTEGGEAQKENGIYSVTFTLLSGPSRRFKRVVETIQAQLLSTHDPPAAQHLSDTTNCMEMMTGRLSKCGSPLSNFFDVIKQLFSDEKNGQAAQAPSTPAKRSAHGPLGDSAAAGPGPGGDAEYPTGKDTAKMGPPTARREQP

[7] = molecular target: Calcium/calmodulin-dependent protein kinase type 1 (Homo sapiens) (UniProt Q14012); assay: Inhibition of human recombinant CaMK1a at 40 nM related to control ULK1
[8] = molecular target: Wee1-like protein kinase 2 (Homo sapiens) (UniProt P0C1S8); assay: Inhibition of human recombinant Wee1B at 40 nM related to control ULK1
Chain of Wee1-like protein kinase 2 (Homo sapiens) (P0C1S8 whole entry, looked up): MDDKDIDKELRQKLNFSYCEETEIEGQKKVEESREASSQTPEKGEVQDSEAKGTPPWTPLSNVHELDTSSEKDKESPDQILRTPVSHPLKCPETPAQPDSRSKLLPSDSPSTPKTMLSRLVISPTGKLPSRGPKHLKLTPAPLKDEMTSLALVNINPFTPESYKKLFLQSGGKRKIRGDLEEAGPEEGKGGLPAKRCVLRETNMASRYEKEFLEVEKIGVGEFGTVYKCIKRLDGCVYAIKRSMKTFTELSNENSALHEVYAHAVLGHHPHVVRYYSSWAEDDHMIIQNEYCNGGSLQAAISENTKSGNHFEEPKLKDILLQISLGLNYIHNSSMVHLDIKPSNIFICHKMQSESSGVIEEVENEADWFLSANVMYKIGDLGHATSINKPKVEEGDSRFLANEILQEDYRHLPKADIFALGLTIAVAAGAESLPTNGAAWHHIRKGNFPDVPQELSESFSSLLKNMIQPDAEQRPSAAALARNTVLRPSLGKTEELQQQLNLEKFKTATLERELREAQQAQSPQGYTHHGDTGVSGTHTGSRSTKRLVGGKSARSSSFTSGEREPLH

Chain of Calcium/calmodulin-dependent protein kinase type 1 (Homo sapiens) (Q14012 whole entry, looked up): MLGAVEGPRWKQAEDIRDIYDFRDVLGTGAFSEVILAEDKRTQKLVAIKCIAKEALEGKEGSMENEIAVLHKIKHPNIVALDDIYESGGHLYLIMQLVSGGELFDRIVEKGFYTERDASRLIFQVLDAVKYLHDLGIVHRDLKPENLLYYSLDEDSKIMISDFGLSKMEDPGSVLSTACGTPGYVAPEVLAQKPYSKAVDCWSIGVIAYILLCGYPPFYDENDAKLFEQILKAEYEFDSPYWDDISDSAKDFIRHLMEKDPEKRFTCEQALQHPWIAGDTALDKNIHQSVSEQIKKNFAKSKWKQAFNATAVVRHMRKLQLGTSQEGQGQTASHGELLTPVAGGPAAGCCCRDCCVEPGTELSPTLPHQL
Chain of Serine/threonine-protein kinase 32A (Homo sapiens) (Q8WU08 whole entry): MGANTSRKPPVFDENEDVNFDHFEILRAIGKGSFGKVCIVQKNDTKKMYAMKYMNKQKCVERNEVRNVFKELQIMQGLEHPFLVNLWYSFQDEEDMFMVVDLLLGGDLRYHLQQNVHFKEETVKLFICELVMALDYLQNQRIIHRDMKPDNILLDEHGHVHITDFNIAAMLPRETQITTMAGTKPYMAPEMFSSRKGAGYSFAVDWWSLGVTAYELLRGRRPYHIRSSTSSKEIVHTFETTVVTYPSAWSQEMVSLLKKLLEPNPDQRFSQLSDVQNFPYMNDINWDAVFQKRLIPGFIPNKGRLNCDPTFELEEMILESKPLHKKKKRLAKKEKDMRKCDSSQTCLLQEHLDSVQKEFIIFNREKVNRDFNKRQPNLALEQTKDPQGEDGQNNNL
Chain of Protein kinase C delta type (Homo sapiens) (Q05655 whole entry, looked up): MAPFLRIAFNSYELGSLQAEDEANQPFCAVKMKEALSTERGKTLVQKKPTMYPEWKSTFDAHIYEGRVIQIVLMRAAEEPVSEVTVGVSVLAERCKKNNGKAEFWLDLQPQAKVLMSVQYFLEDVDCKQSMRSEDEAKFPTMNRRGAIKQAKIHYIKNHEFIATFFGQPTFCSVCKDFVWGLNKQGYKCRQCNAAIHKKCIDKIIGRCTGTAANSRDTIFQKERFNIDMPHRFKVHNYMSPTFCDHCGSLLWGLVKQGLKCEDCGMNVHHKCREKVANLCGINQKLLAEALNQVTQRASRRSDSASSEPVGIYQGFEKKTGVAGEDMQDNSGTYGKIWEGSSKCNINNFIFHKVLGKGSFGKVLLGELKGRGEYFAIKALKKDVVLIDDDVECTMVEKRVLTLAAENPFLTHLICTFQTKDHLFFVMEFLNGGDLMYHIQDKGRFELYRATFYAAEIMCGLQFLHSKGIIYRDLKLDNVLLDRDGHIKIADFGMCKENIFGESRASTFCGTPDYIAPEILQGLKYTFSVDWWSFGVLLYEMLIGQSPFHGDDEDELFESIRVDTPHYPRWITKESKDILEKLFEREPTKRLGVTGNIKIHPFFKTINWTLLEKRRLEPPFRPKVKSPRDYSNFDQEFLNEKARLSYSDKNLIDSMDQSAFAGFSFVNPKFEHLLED
Chain of Serine/threonine-protein kinase ATR (Homo sapiens) (Q13535 whole entry, looked up): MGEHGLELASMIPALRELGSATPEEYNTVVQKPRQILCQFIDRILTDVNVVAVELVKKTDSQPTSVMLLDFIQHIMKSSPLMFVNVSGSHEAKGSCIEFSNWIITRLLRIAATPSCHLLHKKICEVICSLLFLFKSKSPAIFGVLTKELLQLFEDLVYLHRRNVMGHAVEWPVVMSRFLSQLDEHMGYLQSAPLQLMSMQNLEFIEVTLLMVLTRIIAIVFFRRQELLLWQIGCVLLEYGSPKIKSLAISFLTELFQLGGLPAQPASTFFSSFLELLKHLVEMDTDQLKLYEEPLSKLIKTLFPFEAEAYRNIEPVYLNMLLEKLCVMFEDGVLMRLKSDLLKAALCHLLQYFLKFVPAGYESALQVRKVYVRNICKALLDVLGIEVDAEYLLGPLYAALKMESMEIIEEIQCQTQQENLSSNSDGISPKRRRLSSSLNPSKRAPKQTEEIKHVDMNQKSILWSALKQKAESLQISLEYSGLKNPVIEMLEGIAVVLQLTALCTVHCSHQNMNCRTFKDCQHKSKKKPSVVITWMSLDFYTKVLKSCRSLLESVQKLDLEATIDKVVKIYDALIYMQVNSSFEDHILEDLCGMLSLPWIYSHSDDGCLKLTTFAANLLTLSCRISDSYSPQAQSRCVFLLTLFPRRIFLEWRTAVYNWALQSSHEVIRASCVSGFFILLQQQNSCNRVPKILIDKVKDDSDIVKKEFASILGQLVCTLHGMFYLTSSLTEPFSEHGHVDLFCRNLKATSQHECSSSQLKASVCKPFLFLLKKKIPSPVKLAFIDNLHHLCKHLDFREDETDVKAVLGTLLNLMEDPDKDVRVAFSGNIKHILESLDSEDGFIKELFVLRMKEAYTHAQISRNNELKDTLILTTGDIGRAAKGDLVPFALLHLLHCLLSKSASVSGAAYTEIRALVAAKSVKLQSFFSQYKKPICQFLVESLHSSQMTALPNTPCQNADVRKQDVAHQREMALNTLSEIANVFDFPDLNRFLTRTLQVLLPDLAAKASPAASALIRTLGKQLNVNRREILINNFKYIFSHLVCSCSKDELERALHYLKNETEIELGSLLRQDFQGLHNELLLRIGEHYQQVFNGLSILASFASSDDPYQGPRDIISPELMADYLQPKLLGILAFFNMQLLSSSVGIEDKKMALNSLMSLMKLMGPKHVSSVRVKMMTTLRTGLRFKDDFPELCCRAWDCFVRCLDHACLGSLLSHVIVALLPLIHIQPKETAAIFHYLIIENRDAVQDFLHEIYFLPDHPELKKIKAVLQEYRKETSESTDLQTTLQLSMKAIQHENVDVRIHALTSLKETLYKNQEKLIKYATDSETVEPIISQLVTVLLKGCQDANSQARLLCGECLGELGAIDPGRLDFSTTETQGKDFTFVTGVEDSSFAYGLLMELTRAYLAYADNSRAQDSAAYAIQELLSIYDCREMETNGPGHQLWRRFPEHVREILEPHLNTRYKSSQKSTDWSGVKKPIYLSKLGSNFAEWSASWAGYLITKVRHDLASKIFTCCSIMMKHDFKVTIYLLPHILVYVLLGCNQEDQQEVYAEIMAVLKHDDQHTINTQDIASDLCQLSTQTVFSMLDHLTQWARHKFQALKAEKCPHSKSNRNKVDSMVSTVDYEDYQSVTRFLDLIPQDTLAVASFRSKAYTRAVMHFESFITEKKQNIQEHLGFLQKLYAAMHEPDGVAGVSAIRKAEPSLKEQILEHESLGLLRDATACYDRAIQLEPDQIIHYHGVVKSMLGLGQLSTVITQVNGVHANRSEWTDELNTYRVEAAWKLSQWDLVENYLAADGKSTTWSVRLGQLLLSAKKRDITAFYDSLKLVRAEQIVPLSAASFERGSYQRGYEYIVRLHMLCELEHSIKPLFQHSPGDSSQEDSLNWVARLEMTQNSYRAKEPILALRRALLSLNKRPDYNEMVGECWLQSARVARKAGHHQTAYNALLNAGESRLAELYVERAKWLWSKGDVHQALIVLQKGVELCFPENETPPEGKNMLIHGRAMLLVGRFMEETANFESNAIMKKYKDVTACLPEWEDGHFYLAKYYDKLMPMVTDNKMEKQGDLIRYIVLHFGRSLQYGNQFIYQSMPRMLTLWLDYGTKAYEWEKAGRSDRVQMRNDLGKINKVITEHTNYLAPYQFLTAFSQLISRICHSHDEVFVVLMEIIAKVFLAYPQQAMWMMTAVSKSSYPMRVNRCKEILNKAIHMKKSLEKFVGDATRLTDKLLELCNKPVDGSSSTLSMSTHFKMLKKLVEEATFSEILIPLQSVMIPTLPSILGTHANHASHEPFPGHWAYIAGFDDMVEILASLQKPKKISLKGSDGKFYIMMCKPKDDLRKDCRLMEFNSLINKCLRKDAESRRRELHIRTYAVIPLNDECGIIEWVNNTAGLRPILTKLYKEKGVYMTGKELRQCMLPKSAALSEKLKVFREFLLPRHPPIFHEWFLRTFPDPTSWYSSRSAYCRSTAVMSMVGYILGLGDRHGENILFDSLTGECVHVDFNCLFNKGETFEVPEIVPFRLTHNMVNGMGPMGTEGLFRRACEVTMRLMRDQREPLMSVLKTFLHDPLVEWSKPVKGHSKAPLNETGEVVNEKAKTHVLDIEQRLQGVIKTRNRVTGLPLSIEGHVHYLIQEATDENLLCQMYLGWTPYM

CNC(=O)c1ccccc1Oc1nc(Nc2cc(OC)c(OC)c(OC)c2)ncc1Br
inhibition [1]: 0% | fold change (FC) [2]: 0

CC(C)[C@H](NC(=O)c1cc(-c2cnn3cc(-c4ccc(OCCN5CCCCC5)cc4)cnc23)cs1)C(F)(F)F
inhibition [3]: 0% | fold change (FC) [4]: 0 | fold change (FC) [5]: 0.14

O=C(N[C@@H](C1CC1)C(F)(F)F)c1cc(-c2cnn3cc(-c4ccc(F)cc4)cnc23)cs1
fold change (FC) [6]: 0 | fold change (FC) [7]: 0 | fold change (FC) [8]: 0
